Where “and” joins values, the source holds several entries; their conditions need not be identical. Equal values may be shown once.
How the values were obtained:
N1E-115 [1] = assay type: functional, Mus musculus; conditions: at 50 µM
N1E-115 [2] = assay type: functional, Mus musculus; conditions: at 50 µM; remark: listed apart in the source
[3] = target: Potassium voltage-gated channel subfamily A member 3 (Mus musculus) (UniProt P16390); conditions: at 50 µM
N1E-115 [4] = experiment: Blockade of peak steady-state Na+ currents of neuroblastoma cells N1E-115 at 100 uM; assay type: functional, Mus musculus
How it was run: (§1)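 Same N1E-115 whole-cell recordings and solutions (holding −80 mV, room temperature, 5% DMSO). Peak Na+ current is taken at pulses to 0 mV and normalized to the current in control bathing medium. Reported as mean of at least three experiments.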

[5] = target: Potassium voltage-gated channel subfamily A member 3 (Mus musculus) (UniProt P16390); experiment: Blockade of peak steady-state K+ currents of Kv1.3 channels in mice fibroblasts L929 at 50 uM; assay type: functional
How it was run: (§2)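 Whole-cell patch clamp at room temperature on L929 fibroblasts stably transfected with mKv1.3, grown in DMEM with 10% FCS and 300 µg/mL G418. Bath: 160 mM NaCl, 4.5 KCl, 2.0 CaCl2, 1.0 MgCl2, 5 HEPES, pH 7.4, with 5% DMSO. Pipette: 120 KF, 20 KCl, 10 HEPES, 10 EGTA, pH 7.2. Holding −80 mV, 200 ms pulses to 40 mV; peak steady-state current normalized to control bath; mean of ≥3 cells.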

[6] = target: T1, Potassium voltage-gated channel subfamily A member 3 (Mus musculus, UniProt P16390); experiment: Blockade of peak steady-state K+ currents of voltage-gated potassium channel subunit Kv1.3 in mouse fibroblasts L929 at 50 uM; assay type: functional; conditions: in the assay text read “at different concentrations” for “at 50 uM”
T1 sequence (P16390 whole entry): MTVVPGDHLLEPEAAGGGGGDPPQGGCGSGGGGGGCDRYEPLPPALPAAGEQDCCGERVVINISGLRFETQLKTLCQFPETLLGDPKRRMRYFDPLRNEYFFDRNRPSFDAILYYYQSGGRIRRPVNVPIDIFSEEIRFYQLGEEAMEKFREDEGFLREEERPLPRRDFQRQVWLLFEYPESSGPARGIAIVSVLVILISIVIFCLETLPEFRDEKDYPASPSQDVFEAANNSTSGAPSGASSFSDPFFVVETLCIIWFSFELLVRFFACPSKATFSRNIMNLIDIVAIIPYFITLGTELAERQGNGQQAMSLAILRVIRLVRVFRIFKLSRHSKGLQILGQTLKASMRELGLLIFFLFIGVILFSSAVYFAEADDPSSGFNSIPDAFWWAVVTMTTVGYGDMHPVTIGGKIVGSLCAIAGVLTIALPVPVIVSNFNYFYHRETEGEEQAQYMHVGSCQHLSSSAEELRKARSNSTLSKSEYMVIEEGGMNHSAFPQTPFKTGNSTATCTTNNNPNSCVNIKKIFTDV
How it was run: as §2

N1E-115 [7] = experiment: Blockade of peak steady-state Na+ currents of neuroblastoma cells N1E-115 at 25 uM; assay type: functional, Mus musculus
How it was run: as §1

[8] = target: Potassium voltage-gated channel subfamily A member 3 (Mus musculus) (UniProt P16390); experiment: Blockade of peak steady-state K+ currents of Kv1.3 channels in mouse fibroblasts L929 at 25 uM; assay type: functional
How it was run: as §2

N1E-115 [9] = experiment: Inhibition of N1E-115 cells Kv channels; assay type: functional, cell-based; conditions: Mus musculus
How it was run: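 Whole-cell patch clamp on N1E-115 cells. Holding −80 mV, steps to 40 mV; room temperature, bath with 5% DMSO. Peak K+ block is measured at several concentrations, and a modified Hill equation is fitted to give the half-blocking concentration, reported ± SEM.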

N1E-115 [10] = experiment: Blockade of peak steady-state K+ currents of neuroblastoma cells N1E-115 at 25 uM; assay type: functional, Mus musculus
How it was run: (§3)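 Whole-cell patch clamp at room temperature on N1E-115 neuroblastoma cells, grown in DMEM with 10% FCS. Bath: 125 mM NaCl, 5.5 KCl, 1.5 CaCl2, 2.0 MgCl2, 25 glucose, 5 HEPES, pH 7.4, with 5% DMSO. Pipette: 120 KF, 10 KCl, 10 NaCl, 10 HEPES, 10 EGTA, pH 7.2. Holding −80 mV, 100 ms pulses to 40 mV; peak steady-state K+ current normalized to control bath; mean of ≥3 cells.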

[11] = target: T1, Potassium voltage-gated channel subfamily A member 3; experiment: Inhibition of voltage-gated potassium channel subunit Kv1.3 expressed in L929 cells; assay type: functional, cell-based
How it was run: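 Whole-cell patch clamp on mKv1.3-transfected L929 cells. Holding −80 mV, 200 ms steps to 40 mV; room temperature, bath with 5% DMSO. Peak K+ block is measured at several concentrations, and a modified Hill equation is fitted to give the half-blocking concentration, reported ± SEM.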

N1E-115 [12] = experiment: Blockade of peak steady-state Na+ currents of neuroblastoma cells N1E-115 at 50 uM; assay type: functional, Mus musculus
How it was run: as §1

[13] = target: Potassium voltage-gated channel subfamily A member 3 (Mus musculus) (UniProt P16390); experiment: Blockade of peak steady-state K+ currents of voltage-gated potassium channel subunit Kv1.3 expressed in mouse fibroblasts L929 at 50 uM; assay type: functional
How it was run: as §2

[14] = target: Potassium voltage-gated channel subfamily A member 3 (Mus musculus) (UniProt P16390); experiment: Blockade of peak steady-state K+ currents of Kv1.3 channels in mice fibroblasts L929 at 25 uM; assay type: functional
How it was run: as §2

N1E-115 [15] = experiment: Blockade of peak steady-state K+ currents of neuroblastoma cells N1E-115 at 100 uM; assay type: functional, Mus musculus
How it was run: as §3

Potassium voltage-gated channel subfamily A member 3 (Mus musculus), sequence (P16390 whole entry): as above

Compound	BNa (N1E-115 [1]) [%]	BK (N1E-115 [2])	BK [3] [%]	other results
COc1ccc2c(c1)c(=O)c1c(n2C)OC(C)(C)CC1	0	7%	10	–
COc1ccc2c(c1)c(=O)c1cc(C(C)C)oc1n2C	1	33%	44	–
Cn1c2c(c(=O)c3cc(O)ccc31)CC(C(C)(C)O)O2 (configuration not stated)	–	7%	–	BNa (N1E-115 [4]): 13%
Cn1c2c(c(=O)c3ccccc31)CC(C(C)(C)O)O2 (configuration not stated)	0	0%	1	–
COc1ccc2c3c(c(=O)n(C)c2c1OC)C=CC(C)(C)O3	12	55%	–	BK [5]: 41%
COc1ccc(CCCN2CCC(COC(c3ccccc3)c3ccccc3)CC2)cc1	–	–	–	IC50 [6]: 0.28 µM
COc1ccc2c(c1)c1oc(C(C)C)cc1c(=O)n2C	11	57%	98	BNa (N1E-115 [7]): 5%; BK [8]: 98%; IC50 (N1E-115 [9]): 38 µM; IC50 [6]: 5 µM; BK (N1E-115 [10]): 32%
COc1ccc2c(c1)c1oc(C(C)C)c(S(=O)(=O)[O-])c1c(=O)n2C.[Na+]	–	–	–	BNa (N1E-115 [7]): 0%; BK (N1E-115 [10]): 0%
CC(C)c1cc2c(=O)c3ccccc3n(C)c2o1	0	15%	23	–
Cn1c2c(c(=O)c3cc(O)ccc31)CC(O)C(C)(C)O2 (configuration not stated)	–	0%	–	BNa (N1E-115 [4]): 3%
Cn1c(=O)c2c(c3ccccc31)OC(C)(C)C(O)C2 (configuration not stated)	4	15%	–	BK [8]: 4%
COc1ccc2c(c1)c(=O)c1c(n2C)OC(C)(C)C(O)C1 (configuration not stated)	3	6%	–	–
COc1ccc2c(c1)c1c(c(=O)n2C)CCC(C)(C)O1	–	39% and 52%	83	BNa (N1E-115 [7]): 3%; IC50 [11]: 18 µM; BK [8]: 57%; BNa (N1E-115 [12]): 4%; IC50 (N1E-115 [9]): 42 µM
Cn1c(=O)c2c(c3ccccc31)OC(C(C)(C)O)C2 (configuration not stated)	–	4%	–	BNa (N1E-115 [7]): 0%; BK [8]: 3%
COc1cc2nc3occc3c(OC)c2cc1OC [KOKUSAGININE]	0	22%	51	IC50 (N1E-115 [9]): 200 µM; IC50 [6]: 49 µM
CCCCC/N=c1\ccn(Cc2ccccc2)c2ccccc12 [CP-339818]	–	–	–	IC50 [6]: 0.23 µM
Cn1c2c(c(=O)c3ccccc31)CC(O)C(C)(C)O2 (configuration not stated)	0	0%	–	–

Compound	BNa (N1E-115 [1]) [%]	BK (N1E-115 [2])	BK [3] [%]	other results
CC(C)c1cc2c(=O)n(C)c3ccccc3c2o1	11	42%	70	BNa (N1E-115 [7]): 0%; BK [8]: 44%; BK (N1E-115 [10]): 25%
COc1c2ccccc2nc2occc12 [DICTAMNINE]	0	31%	23	–
COc1ccc2c(OC)c3ccoc3nc2c1OC [SKIMMIANINE]	6	20%	13	–
CC1(C)Oc2nc3ccc(Br)cc3c(O)c2CC1Br (configuration not stated)	1	32%	–	BK [13]: 35%
COc1ccc2c(c1)c1c(c(=O)n2C)CC(C(C)(C)O)O1 (configuration not stated)	–	0%	–	BNa (N1E-115 [7]): 0%; BK [8]: 0%
Cn1c(=O)c2c(c3cc([N+](=O)[O-])ccc31)OC(C)(C)CC2	–	14%	–	BNa (N1E-115 [7]): 0%; BK [8]: 7%
CC1(C)CCc2c(O)nc3ccc([N+](=O)[O-])cc3c2O1	8	23%	–	–
COc1ccc2c(c1)c(=O)c1c(n2C)OC(C(C)(C)O)C1 (configuration not stated)	–	0%	–	BNa (N1E-115 [7]): 0%; BK [8]: 1%
CC1(C)CCc2c(nc3ccccc3c2O)O1	-18	6%	7	–
COc1ccc2c(c1)c1c(c(=O)n2C)C=CC(C)(C)O1	12	64%	–	BK [14]: 88%; BNa (N1E-115 [7]): 1%; BK [5]: 93%; IC50 (N1E-115 [9]): 31 µM; IC50 [6]: 10 µM; BK (N1E-115 [10]): 44%
CC1(C)Oc2nc3ccccc3c(O)c2CC1SS(=O)(=O)O (configuration not stated)	–	–	–	BNa (N1E-115 [4]): 6%; BK (N1E-115 [15]): 0%
CC1(C)CCc2c(O)nc3ccccc3c2O1	3	37%	15	–
COc1ccc2c(c1)c1c(c(=O)n2C)CC(O)C(C)(C)O1 (configuration not stated)	2	21%	4	–
CC(C)(O)C1Cc2c(O)nc3ccccc3c2O1 (configuration not stated)	0	7%	–	–
Cn1c(=O)c2c(c3ccccc31)OC(C)(C)CC2	7	65%	48	–
CC1(C)Oc2nc3ccccc3c(O)c2CC1O (configuration not stated)	–	0%	–	BNa (N1E-115 [4]): 0%
Cn1c(=O)c2c(c3cc([N+](=O)[O-])ccc31)OC(C(C)(C)O)C2 (configuration not stated)	0	4%	–	–

— ChEMBL document CHEMBL1134395, “Angular methoxy-substituted furo- and pyranoquinolinones as blockers of the voltage-gated potassium channel Kv1.3” (J Med Chem, 2001)
